Key:
Cavia porcellus [1] = organism: Cavia porcellus; experiment: Maximum response compared to maximum response to isoprenaline.; format: functional
Method in brief: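 Electrically paced isolated guinea pig left atria (2.5 Hz, 5 ms pulses, 50% above threshold) were held in Krebs–Henseleit at 32 °C under 95% O2/5% CO2 and 0.5 g resting tension. Intrinsic activity is the compound's maximal inotropic response divided by the isoprenaline maximum, with isoprenaline set to 1. The number of experiments is given per value.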

Cavia porcellus [2] = organism: Cavia porcellus; experiment: Positive inotropic activity in isolated left guinea pig atria.; format: functional; settings: read-out: ED50 (the source's name)
Method in brief: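 Isolated guinea pig left atria were paced electrically with square-wave pulses (2.5 Hz, 5 ms, voltage 50% above threshold) and stretched to 0.5 g resting tension. The bath was Krebs–Henseleit at 32 °C, gassed with 95% O2/5% CO2. An isoprenaline dose–response curve was run first to test each preparation. The ED50 (mol/L, dose giving 50% of maximum effect) was derived by the Ariens–Van Rossum method.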

`CCO/C=C\C(=O)Nc1cccc(-c2ccccn2)c1` was tested, and the Intrinsic activity (Cavia porcellus [1]) was 0.33.

With `COc1cccc2c(-c3ccncc3)cc(O)nc12.Cl` the EC50 (Cavia porcellus [2]) was 38 µM and the Intrinsic activity (Cavia porcellus [1]) was 0.45.

`Cl.Oc1ccc2c(-c3ccncc3)ccc(O)c2n1` was tested, and the EC50 (Cavia porcellus [2]) was 20 µM and the Intrinsic activity (Cavia porcellus [1]) was 0.24.

`Cl.Nc1cc2ccccc2nc1O` gave an EC50 (Cavia porcellus [2]) greater than 77 µM and an Intrinsic activity (Cavia porcellus [1]) of 0.2.

In the case of `COc1ccc(N)c2ccc(O)nc12.Cl`, the EC50 (Cavia porcellus [2]) is reported as 235 µM and the Intrinsic activity (Cavia porcellus [1]) is reported as 0.23.

Work on `CC(C)NCC(O)c1ccc(O)c(O)c1` (centres undefined) [ISOPROTERENOL] yielded an Intrinsic activity (Cavia porcellus [1]) of 1.

`COc1ccc(-c2ccncc2)c2c1NC(=O)CC2` showed an EC50 (Cavia porcellus [2]) of 31 µM and an Intrinsic activity (Cavia porcellus [1]) of 0.75.

For `COc1ccc(-c2cccnc2)cc1NC(=O)CC(C)=O`, the EC50 (Cavia porcellus [2]) was 8.3 µM and the Intrinsic activity (Cavia porcellus [1]) was 0.51.

For `CCO/C=C\C(=O)Nc1cc(-c2cccnc2)ccc1OC`, the Intrinsic activity (Cavia porcellus [1]) was 0.54.

Compound `COc1ccc(-c2cccnc2)c2ccc(O)nc12.Cl` has an EC50 (Cavia porcellus [2]) of 5.75 µM and an Intrinsic activity (Cavia porcellus [1]) of 0.79.

`COc1ccc(-c2ccccn2)c2c1NC(=O)CC2` was tested, and the EC50 (Cavia porcellus [2]) was 22 µM and the Intrinsic activity (Cavia porcellus [1]) was 0.44.

Work on `COc1ccc(-c2cccnc2)c2c1NC(=O)CC2` yielded an EC50 (Cavia porcellus [2]) of 12 µM and an Intrinsic activity (Cavia porcellus [1]) of 0.56.

`Cc1[nH]c(=O)c(C#N)cc1-c1ccncc1` [MILRINONE] showed an EC50 (Cavia porcellus [2]) of 14 µM and an Intrinsic activity (Cavia porcellus [1]) of 0.67.

`Br.Oc1ccc2c(-c3cccnc3)ccc(O)c2n1` gave an EC50 (Cavia porcellus [2]) of 6.75 µM and an Intrinsic activity (Cavia porcellus [1]) of 0.62.

Compound `COc1ccc(-c2ccccn2)c2ccc(O)nc12` has an EC50 (Cavia porcellus [2]) of 34.5 µM and an Intrinsic activity (Cavia porcellus [1]) of 0.62.

For `COc1ccc(-c2ccncc2)c2ccc(O)nc12.Cl`, the EC50 (Cavia porcellus [2]) was 35 µM and the Intrinsic activity (Cavia porcellus [1]) was 0.75.

For `Oc1ccc2c(-c3cccnc3)cccc2n1`, the EC50 (Cavia porcellus [2]) was 1.3 µM and the Intrinsic activity (Cavia porcellus [1]) was 0.83.

`CCO/C=C\C(=O)Nc1cc(-c2cccnc2)ccc1Cl` showed an Intrinsic activity (Cavia porcellus [1]) of 0.28.

Compound `COc1cc([S+](C)[O-])ccc1-c1nc2cccnc2[nH]1` (centres undefined) [SULMAZOLE] has an EC50 (Cavia porcellus [2]) of 12 µM and an Intrinsic activity (Cavia porcellus [1]) of 0.85.

`Oc1nc2ccccc2cc1-c1cccnc1` was tested, and the EC50 (Cavia porcellus [2]) was 300 µM and the Intrinsic activity (Cavia porcellus [1]) was 0.08.

`CCO/C=C\C(=O)Nc1cccc(-c2cccnc2)c1` gave an Intrinsic activity (Cavia porcellus [1]) of 0.42.

`Cl.Oc1cc(-c2ccncc2)c2cccc(O)c2n1` was tested, and the EC50 (Cavia porcellus [2]) was 22 µM and the Intrinsic activity (Cavia porcellus [1]) was 0.55.

From ChEMBL document CHEMBL1123378, “Cardiotonic agents. 1. Synthesis and structure-activity relationships in a new class of 3-, 4-, and 5-pyridyl-2(1H)-quinolone derivatives” (1986)
